From publication PMC12830962 (Nature Communications, 2025) come the findings set out here.

Ends that are not written are not given here. * marks the point of attachment. Biotin = O=C1N[C@H]2[C@H](CS[C@H]2CCCCC(=O)*)N1; Ahx = NCCCCCC(=O)O

The subject of experiment [1] is human adipocytes from a type 2 diabetic donor (PT5022). As to the kind of experiment: Glucose uptake assay, adipocytes from type 2 diabetic donor. To be noted: 100 nM insulin. Format: cell-based. An outline of the steps:
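Adipocytes from a type 2 diabetic donor were differentiated from preadipocytes and exposed on day 7 to test compound in DMEM with 0.2% BSA for 24 h. Uptake was read by luminescence (Glucose Uptake-Glo).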

The target of the next experiment is T1, Gal4-PPARα (PPARα-LBD) (Homo sapiens, UniProt Q07869).
T1 sequence (Q07869 239-466 limits assumed): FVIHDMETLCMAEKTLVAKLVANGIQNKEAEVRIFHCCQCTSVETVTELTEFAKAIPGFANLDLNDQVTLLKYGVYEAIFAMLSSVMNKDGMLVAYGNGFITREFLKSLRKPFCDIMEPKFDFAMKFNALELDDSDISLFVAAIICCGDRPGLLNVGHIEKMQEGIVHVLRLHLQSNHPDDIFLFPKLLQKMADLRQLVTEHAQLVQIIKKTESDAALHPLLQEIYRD
The experiment can be described thus: Gal4-PPARα LBD::UAS-luciferase reporter cotransfection assay in HEK293T cells. In kind it is cell-based. Particulars: 1 μΜ compound. In outline: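 HEK293T cells were seeded at 3.3 × 10^6 per 10-cm plate. After 24 h they were PEI-transfected with 8 μg total DNA, Gal4-PPAR LBD plasmid and UAS-luciferase reporter at 1:1. After a further 24 h, cells were replated at 10,000 cells/well in 384-well plates, left 3 h, then given test compound or DMSO for 18 h. Luciferase was read with Britelite Plus.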
For orientation: A reporter such as luciferase makes a cellular process visible.

In experiment [2] the target is T2, His-hPPARγ-LBD (PPARγ2 residues 231–505) (human, UniProt P37231-1 231-505).
T2 sequence (looked up): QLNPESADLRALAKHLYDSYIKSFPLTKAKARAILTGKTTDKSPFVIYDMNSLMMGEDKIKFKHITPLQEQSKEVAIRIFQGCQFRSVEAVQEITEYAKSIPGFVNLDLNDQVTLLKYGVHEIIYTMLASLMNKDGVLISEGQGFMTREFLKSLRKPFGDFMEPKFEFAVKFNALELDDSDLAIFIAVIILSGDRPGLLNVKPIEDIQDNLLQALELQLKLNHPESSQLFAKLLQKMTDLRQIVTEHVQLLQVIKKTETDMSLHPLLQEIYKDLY
The experiment can be described thus: AlphaScreen or HTRF.

Consider `CN(CCOc1ccc(CC2SC(=O)NC2=O)cc1)c1ccccn1` (stereo not shown) [Rosi, rosiglitazone], for which, in experiment [1], the “insulin-stimulated glucose uptake compared to DMSO” value is “significantly enhanced”. Regarding `Cc1c(C)n(Cc2cccc(OC(C)(C)C(=O)O)c2)c2ccc(C(=O)N[C@@H](C)c3ccc(C(C)(C)C)cc3)cc12` [SR10171], in experiment [1], the “insulin-stimulated glucose uptake compared to DMSO” value is listed as “significantly enhanced”. For the same molecule, the “PPARα activation compared to that observed with GW7647 treatment” value at Gal4-PPARα (PPARα-LBD) is reported as ~ 45%.

B1: biotin-Ahx-SRC1-2 coactivator peptide (peptide)
peptide: {Biotin-Ahx}-LTERHKILHRLLQEGSPSD
As for B1, the binding result in experiment [2] is listed as “binds”.
